# The list is not random: actives were taken first. Their share in the collection is about 1.8%.
# UPR XBP1 act – adaptive UPR (XBP1) activation; CHO-XBP1 luciferase reporter, IRE1-XBP1 UPR activation, luminescence; percent of tunicamycin response, DMSO as zero; activation, % at 20 µM; actives 0.33% (n = 330,000); AID 463104;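 active means versus positive control, 20 µM dose yields 30% or more activation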;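 further: 100% = tunicamycin at 10 µg/mL and 0% = DMSO only wells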
#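 Assay system: CHO-XBP1 luciferase reporter cells; Schedule: 6 h treatment, 37 °C; Detection: glow luminescence from Steady-Glo reagent; Benchmarks: high control tunicamycin 10 µg/mL final, low control DMSO vehicle only.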
# 697 NFkB inh – inhibitors of the PMA/ionomycin-induced NF-kB reporter in 697 B cells. actives 0.33% (n = 330,000). AID 435022. inhibition, % at 4 µM. 697 B-cell NF-kB luciferase reporter, 16 h; in the data active means inhibition above about 35%
# Jurkat NFkB inh – lowers PMA/ionomycin-induced NF-kB signal in Jurkat cells; PMA/ionomycin-induced NF-kB luciferase reporter, luminescence; inhibition, % at 4 µM; actives 0.53% (n = 330,000); in the data active means inhibition above about 50%
# CRFBP-R2 block – antagonists of CRF-binding protein/CRF-R2 receptor complex; inhibition, % at 11.8 µM; actives 0.59% (n = 350,000); HEK293 CRF-R2/CRF-BP, CRF-induced calcium fluorescence;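 active means inhibition of the ligand-induced calcium signal above about 50% at the single tested concentration, limit read from the data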
# CHOP UPR activ – activators of apoptotic arm of unfolded protein response (CHOP); CHO-CHOP luciferase reporter, UPR activation, luminescence; percent of tunicamycin response over DMSO baseline; activation, % at 10 µM; actives 0.34% (n = 330,000); AID 449763;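 active means at 10 µM dose, activation of 40% or more, normalized to positive control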;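 further: 100% = tunicamycin at 10 µg/mL and 0% = DMSO alone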
#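 Evaluation: % reporter activation, DMSO baseline versus tunicamycin full activation; System: CHO-CHOP luciferase reporter cell line; Input: 500 cells/well; Incubation: 6 h compound treatment, 37 °C; Measured by: Steady-Glo luciferase luminescence; Dosing: one dose, 10 µM in 0.5% DMSO; Buffer or medium: F12 medium, 10% FBS; Benchmarks: positive tunicamycin 10 µg/mL, negative DMSO alone.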
# XBP1 UPR conf – confirmation of adaptive unfolded protein response (XBP1) activators; shares compounds with UPR XBP1 act; CHO-XBP1 IRE1-XBP1 luciferase reporter, luminescence; activation, % at 20 µM; actives 63% (n = 1,000);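 active means reporter signal at least 30% of the positive control's activation in two or more of four replicate wells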;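 further: plate controls were DMSO negative control for no effect and tunicamycin 10 µg/mL positive control for full effect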
# An asterisk follows results filed as active; · = no result shown.
SMILES,UPR XBP1 act,697 NFkB inh,Jurkat NFkB inh,CRFBP-R2 block,CHOP UPR activ,XBP1 UPR conf
C#CCOCCOCCOCCNc1nc(N2CCN(C(=O)CCCCCCCCCCNC(=O)[C@H](CCCCN)n3cc(C)nn3)CC2)nc(N2CCN(C(=O)CCCCCCCCCCNC(=O)[C@H](CCCN=C(N)N)n3cc(C[C@@H](C)CC)nn3)CC2)n1,8,-6,-7,-126,-1,·
CC(C)(O)CN(C(=O)c1ccc([N+](=O)[O-])cc1)C1CCCC1,·,·,·,4,·,·
CCCC[C@@H]1C=C(C(=O)O)[C@H](c2ccc(C#N)cc2)N1S(=O)(=O)c1ccc(C)cc1,-2,-9,3,1,-1,·
COc1ccc2oc(-c3ccc(NC(=O)c4ccc(N5CCOCC5)c([N+](=O)[O-])c4)cc3)nc2c1,64*,-227,-15,-33,3,23
COc1ccc(S(=O)(=O)N2CCCCCC2)cc1C(=O)N1CCN(C(C)=O)CC1,·,·,·,-17,·,·
Cc1cc(NC(=O)CSc2nnc(-c3c[nH]c4ccccc34)n2-c2ccc(Cl)cc2)no1,40*,-13,-6,11,4,9
Cc1ccc(C2=Nc3ccc(Br)cc3C(c3ccncc3)=NN2)cc1,37*,-18,-3,-14,4,45*
COc1ccc(Cn2c(C3CCCCC3)nc3c(c(=O)c4ccccc4n3C)c2=O)cc1,10,-11,-8,-22,6,·
COc1ccc(-c2nn(-c3ccccc3)cc2/C=C/C(=O)OCC(=O)Nc2cccc(C#N)c2)cc1,66*,-14,0,-18,15,97*
O=C(c1ccccc1)c1cc([N+](=O)[O-])ccc1N1CCCC1,-1,-15,10,4,-1,·
COc1ccc(-c2ccc([C@H]3[C@H]4C=CC[C@@H](C)[C@@H]4C(=O)N3Cc3ccccc3)c(F)c2)cc1OC,0,7,10,0,1,·
Clc1ncccc1-c1nnn(-c2ccccc2)n1,-1,-148,-138,-2,3,·
O=C(Nc1ccc([N+](=O)[O-])cc1)c1nc[nH]c1C(=O)NC1CCCCC1,166*,6,15,2,24,172*
O=S1(=O)CCN(c2ccccc2CC(c2c[nH]c3ccccc23)c2c[nH]c3ccccc23)CC1,·,·,·,-19,·,·
CC(=O)Nc1cccc(NC(=O)CSc2ncc(C(=O)Nc3ccc(F)cc3)c(=O)n2C)c1,-3,-3,4,24,13,·
COc1ccc(C2Nc3ccccc3C(=O)N2c2ccc(F)cc2)cc1CSc1ccccn1 (centres undefined),10,-71,26,17,2,·
CCOc1cc(/C=C(\C#N)c2[nH]nc(N)c2C#N)ccc1O,32*,5,-24,9,18,51*
CC(C)c1cccc(-c2ccc3c(c2)S(=O)(=O)c2cccc(C(=O)NC4CCCC4)c2C3=O)c1,33*,29,17,-8,13,26
Cc1cc(C)nc(NS(=O)(=O)c2ccc(NC(=O)c3cc4c(=O)n5cccc(C)c5nc4n3C)cc2)n1,101*,0,14,12,10,4
Cc1ccc(-c2csc(/C(C#N)=C/Nc3ccc4c(c3)OCCO4)n2)cc1,33*,12,48,3,3,30
CCC(=O)Nc1cccc(C(=O)/C=C/c2ccc(F)cc2)c1,35*,-20,-7,-36,9,53*
O=C(NC1CC2CCCC(C1)N2Cc1ccccc1)c1ccc([N+](=O)[O-])cc1 (centres undefined),-5,-1,-1,1,1,·
COc1ccccc1C1C([N+](=O)[O-])=CC([N+](=O)[O-])=CN1C (centres undefined),51*,16,20,-12,25,0
O=Cc1cc2ccccc2nc1SCc1ccc(Cl)cc1,43*,-2,49,-29,10,43*
COc1ccc(CCn2c(C3CCCCC3)nc3c(c(=O)c4ccccc4n3C)c2=O)cc1,34*,-87,36,-17,6,82*
SMILES,UPR XBP1 act,697 NFkB inh,Jurkat NFkB inh,CRFBP-R2 block,CHOP UPR activ,XBP1 UPR conf
COc1ccc(-c2nc(CS(=O)CC(=O)NC3CCCCC3C)c(C)o2)cc1 (centres undefined),-8,-1,11,-15,1,·
Cc1cc(Cl)c(S(=O)(=O)N2CCN(c3ccc(F)cc3)CC2)cc1OCC(N)=O,-3,-55,21,8,0,·
CCC(=O)Nc1nnc(SCC(=O)c2ccc3c(c2)Cc2ccccc2-3)s1,52*,-13,7,-2,-2,29*
CCOc1ccc(C(=O)NN2CCOCC2)cc1,-4,-2,-5,-5,1,·
O=[N+]([O-])c1ccc(/C=N/n2c(C3CCCCC3)n[nH]c2=S)cc1,34*,-4,4,-28,1,3
C[C@@H]1CN([C@H](C)CO)C(=O)Cc2cc(NS(=O)(=O)c3ccc(Cl)cc3)ccc2O[C@H]1CN(C)Cc1ccc(C(F)(F)F)cc1,48*,-13,1,0,28,22
Cc1ccc2c(c1)C(=O)C(=O)N2Cc1ccc(C(F)(F)F)cc1,51*,8,2,-26,2,46*
S=c1[nH]nc(C2CCCCC2)n1/N=C/c1ccncc1,-4,14,-2,-60,-4,·
COCCOc1ccc(C(F)(F)F)cc1NC(=O)c1ccc(F)cc1,-2,-19,-13,-5,1,·
C#CCOCCOCCOCCNc1nc(N2CCN(C(=O)CCCCCCCCCCNC(=O)[C@H](CCCCN)n3cc(C[C@@H](C)CC)nn3)CC2)nc(N2CCN(C(=O)CCCCCCCCCCNC(=O)[C@H](CCCN=C(N)N)n3cc(C[C@@H](C)CC)nn3)CC2)n1,31*,-48,-12,-48,12,29*
CC(C)[C@H](NC(=O)OCc1ccccc1)C(=O)OCC(=O)N1CCCCC1,·,·,·,12,·,·
O=C(Nc1ccc(S(=O)(=O)N2CCOCC2)cc1)c1ccccc1Br,-3,2,9,9,1,·
NCCc1c(-c2ccccc2)n(-c2ccccc2)c2ccccc12,38*,2,45,-128,4,84*
Cc1ccc(NS(=O)(=O)c2cc([N+](=O)[O-])ccc2N/N=C/c2sc(N3CCOCC3)nc2-c2ccccc2)c(C)c1,36*,13,6,21,31,31*
Cc1cccc(NC(=O)c2cc3c(=O)n4ccccc4nc3n(CC(C)C)c2=N)c1,99*,15,21,6,6,-1
COc1cccc(C(=O)Nc2ccccc2)c1,1,16,-37,-6,3,·
COc1cc(C(=O)Nc2cc(-c3nc4cc(C)ccc4o3)ccc2C)cc(OC)c1OC,131*,-153,-81,22,19,96*
CC(C)(C)C1CCc2sc(-c3nnc(CCl)o3)cc2C1 (centres undefined),44*,-34,-25,-17,35,10
COC(=O)c1nn(-c2ccccc2)nc1-c1nn(-c2ccccc2)nc1C(=O)OC,39*,-18,4,15,5,18
COc1ccc(/C=N\NC(=O)c2cc(O)c(O)c(O)c2)cc1COc1ccc(C(=O)OCC(C)C)cc1,41*,-14,18,9,5,25
